These results are taken from PMC4650901 (Scientific Reports, 2014).

The subject of assay [1] is HepG2 cells. Put plainly: MTT assay for cell viability/proliferation, HepG2. Particulars: Homo sapiens, HepG2, 24 h; for IC50: read-out: IC50 HepG2; for IC80: read-out: IC80 of glycolysis inhibitors. Format: cell-based.
Another assay deals with AGS cells. Briefly: MTT assay for cell viability/proliferation, AGS. It counts as cell-based. Particulars: Homo sapiens, 24 h, read-out: IC50 AGS. A digest of the protocol: (§1)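 Cells grown in RPMI 1640 with 10% heat-inactivated FBS and penicillin/streptomycin at 37°C, 5% CO2. Plated at 1 × 10^4/well overnight, then treated 24 h with graded test compound (DMSO stock diluted in medium, 0.1% DMSO final; vehicle control 0.1% DMSO). MTT added 4 h in phenol-red-free, serum-free medium; formazan dissolved in DMSO; A492. IC50 = concentration giving 50% growth inhibition; ≥3 repeats.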

The next assay deals with A-375 cells. Put plainly: MTT assay for cell viability/proliferation, A-375. Particulars: Homo sapiens, A-375, 24 h, read-out: IC50 A-375. It counts as cell-based. A digest of the protocol: as §1
For a further assay, the system named is HeLa cells. Briefly: MTT assay for cell viability/proliferation, HeLa. It counts as cell-based. As to conditions: Homo sapiens, 24 h, read-out: IC50 HeLa. The procedure, abridged:
as §1
(Formazan colour is commonly taken as a measure of viable cells.)

For the next assay, the system named is HELF cells. Put plainly: MTT assay, normal counterpart cell line HELF. Particulars: Homo sapiens, 24 h, read-out: IC50 HELF. It counts as cell-based. The procedure, abridged: as §1
For assay [2], the system named is four cancer cell lines (HepG2, AGS, A-375, HeLa). Briefly: MTT assay, range over four cancer cell lines. It counts as cell-based. As to conditions: Homo sapiens, read-out: IC50 to suppress cell proliferation. The procedure, abridged:
as §1

In assay [3] the test system is HepG2 cells. Briefly: Cell cycle analysis by flow cytometry. As to conditions: HepG2, 24 h. Format: cell-based, human. The procedure, abridged:
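Treatments: A-375 cells with test compound at 0, 1, 3, 5 μM; HepG2 cells untreated, 2-DG 20 mM, test compound 4 μM, or 20 mM + 4 μM; all 24 h. 1 × 10^6 cells washed twice in PBS and fixed overnight in 70% ice-cold ethanol. Stained 30 min at 4°C in the dark with 1% Triton X-100, 0.01% RNase, 0.05% PI. Flow cytometry, three experiments.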
Background: Flow cytometry measures light scatter and fluorescence of single cells or particles in a stream.

Assay [4] deals with HepG2 cells. Put plainly: Annexin V-FITC/PI double staining, HepG2. As to conditions: HepG2, 24 h, single drug 2-DG (Fig. 5b: 40 mM). It counts as cell-based, human. The procedure, abridged: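 HepG2 cells exposed 24 h to test compound, 2-DG, or both. 3 × 10^5 cells harvested, PBS-washed twice, stained with Annexin V-FITC and PI for 15 min in the dark, then analysed by flow cytometry. Quadrants: Annexin V−/PI− healthy, V+/PI− early apoptotic, V+/PI+ late apoptotic/necrotic, V−/PI+ necrotic. Three experiments.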

In a further assay the test system is caspase-3. Briefly: Caspase-3 activity assay in HepG2 lysates. It counts as cell-based, human. As to conditions: HepG2, 24 h; 2-DG 10, 20 mM; UA-4 2, 4 μM; 10 + 2, 20 + 4. The procedure, abridged: (§2)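 Lysates were prepared from HepG2 cells treated 24 h with 2-DG (0, 10, 20 mM), test compound (0, 2, 4 μM) or combinations (10 + 2, 20 + 4). Lysates were incubated 4 h at 37°C with pNA substrate: Ac-DEVD-pNA (caspase-3), Ac-IETD-pNA (caspase-8) or Ac-LEHD-pNA (caspase-9). Absorbance at 405 nm, normalised to protein concentration.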

Another assay concerns caspase-8. Briefly: Caspase-8 activity assay in HepG2 lysates. It counts as cell-based, human. As to conditions: HepG2, 24 h; 2-DG 10, 20 mM; UA-4 2, 4 μM; 10 + 2, 20 + 4. The procedure, abridged:
as §2

For a further assay, the system named is caspase-9. Put plainly: Caspase-9 activity assay in HepG2 lysates. It counts as cell-based, human. Particulars: HepG2, 24 h; 2-DG 10, 20 mM; UA-4 2, 4 μM; 10 + 2, 20 + 4. A digest of the protocol:
as §2

Another assay relates to hexokinase (HK). Put plainly: Hexokinase activity assay in HepG2 cells. Format: cell-based, human. Particulars: HepG2, 24 h.
For assay [5], the system named is HepG2 cells. Put plainly: Intracellular ATP, luciferase-luciferin assay. Format: cell-based, human. As to conditions: HepG2, 24 h of treatment (method: 12-h incubation). The procedure, abridged: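 HepG2 cells seeded at 3 × 10^5/well and grown 24 h. Then incubated 12 h with 2-DG (0, 10, 20, 40 mM), test compound (0, 2, 4, 6 μM) or combinations (10 + 2, 20 + 4, 40 + 6). Cells PBS-washed, lysed on ice, and ATP read by luciferase–luciferin luminescence. Values normalised to protein and expressed as % of control mean.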

In assay [6] the test system is HepG2 cells. Briefly: Lactate production assay. Particulars: HepG2, 24 h; UA-4 2, 4 and 6 μM. Format: cell-based, human. A digest of the protocol: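 HepG2 cells (3 × 10^5/well) treated 24 h with 2-DG (0, 10, 20, 40 mM), test compound (0, 2, 4, 6 μM) or combinations (10 + 2, 20 + 4, 40 + 6). Lactate in culture supernatant measured by kit at OD 530 nm and normalised to cell number. Medium background subtracted; means ± SD of triplicate wells.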

As to `CC(=O)O[C@H]1C(=O)[C@@]2(C)[C@H]([C@H](OC(=O)c3ccccc3)[C@]3(O)C[C@H](OC(=O)[C@H](O)[C@@H](NC(=O)c4ccccc4)c4ccccc4)C(C)=C1C3(C)C)[C@]1(OC(C)=O)CO[C@@H]1C[C@@H]2O` [Paclitaxel], the IC50 in the assay on HepG2 cells [1] was 10.32 ± 0.02 µM; with AGS cells, 9.24 ± 0.13 µM; with A-375 cells it was 8.56 ± 0.07 µM; in the assay on HeLa cells it was 6.62 ± 0.21 µM; in the assay with HELF cells it was 7.17 ± 0.08 µM.
By IC80 is commonly meant the concentration at which the effect reaches the 80% level. For the compound `c1ccc([C@H]2CN3CCSC3=N2)cc1` [LM, levamisole], in the assay on HepG2 cells [1], the IC80 amounted to 2500 µM.
Take `N[C@@H](CS)C(=O)O` [L-Cys, L-cysteine]: the IC80 in the assay with HepG2 cells [1] stood at 15000 µM.
Turning to `C[C@H]1[C@H](C)CC[C@]2(C(=O)O)CC[C@]3(C)C(=CC[C@@H]4[C@@]5(C)CC[C@H](O)C(C)(C)[C@@H]5CC[C@]43C)[C@H]12` [UA, 3β-hydroxy-urs-12-en-28-oic acid], the IC50 with HepG2 cells [1] is 68.8 ± 3.71 µM; in the assay on AGS cells, 43.2 ± 2.13 µM; in the assay on A-375 cells, 57.6 ± 3.21 µM; with HeLa cells, 33.1 ± 0.63 µM; with HELF cells it was 21.3 ± 1.76 µM; in [2], 33.1 to 68.8 µM.
Take `O=CC[C@@H](O)[C@H](O)[C@H](O)CO` [Compound 2-DG, 2-Deoxy-D-glucose]: in the assay on HepG2 cells [1], the IC80 was found to be 50000 µM. The “cell cycle arrest (in words)” value with HepG2 cells [3] was “cell cycle arrest in G2/M”. Moreover, in the assay with HepG2 cells [4], the apoptosis is reported as 13.7%. For the same compound, the “activity of caspase-3” value in the assay with caspase-3 is on record as “dose-dependently increased”. In addition, in the assay on caspase-8, the “activity of caspase-8” value was “dose-dependently increased”. Besides, the “activity of caspase-9” value in the assay with caspase-9 is recorded as “dose-dependently increased”. In addition, the “total hexokinase (HK) activity (in words)” value in the assay with hexokinase (HK) was “reduce the activity of hexokinase”. For the same compound, in the assay on HepG2 cells [5], the “intracellular ATP concentration (in words)” value was “slightly decreased”. For the same compound, in the assay with HepG2 cells [6], the “lactate production (in words)” value is given as “decreased lactate production”.
